{
  "source": "paper PMC2726660",
  "about": "(Archives of biochemistry and biophysics, 2009)",
  "key": {"[1]": {"test_system": "purified bovine brain tubulin", "assay": "Electron microscopy of polymer morphology", "type": "biochemical", "conditions": "10 μM compound, 10 μM tubulin, 0.75 M glutamate, 30 min at 30 °C", "in_short": "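Purified bovine brain tubulin with microtubule-associated proteins removed, at 10 μM, in 0.75 M monosodium glutamate (stock pH 6.6), 10 μM GTP and 4% DMSO. Test compound at 10 μM, with a no-addition control. After 30 min at 30 °C, aliquots were put on carbon-coated Formvar copper grids and stained with 5-10 drops of 1% uranyl acetate. Excess stain was wicked off and grids examined by TEM.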"}, "[2]": {"test_system": "MCF-7 human breast carcinoma cells", "assay": "Growth of human breast carcinoma MCF-7 cells", "type": "cell-based", "conditions": "for IC50: read-out: Inhibition of cell growth IC50 (μM) ± S. D., MCF-7 cells, 48 h, sulforhodamine B", "in_short": "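MCF-7 cells from the NCI drug screening group, grown in RPMI with 10% heat-treated fetal bovine serum. About 5,000 cells per well seeded, adhered overnight, then exposed to test compound for 48 h at 37 °C in humidified 5% CO2; final DMSO 0.5% (v/v). Growth read as cellular protein by sulforhodamine B staining. IC50 is 50% growth inhibition.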"}, "[3]": {"test_system": "purified bovine brain tubulin", "assay": "Centrifugal assay for spiral formation", "type": "biochemical", "conditions": "threshold EC50 < 100 μM", "in_short": "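Purified bovine brain tubulin (MAP-free) at 10 μM in 0.75 M monosodium glutamate (stock pH 6.6), 10 μM GTP, 4% (v/v) DMSO as compound solvent. Incubated 20 min at 30 °C, then centrifuged 15 min at room temperature (about 20 °C). Lowry protein measured in supernatant and in uncentrifuged mixture. EC50 is the concentration removing 50% of tubulin from the supernatant versus no-compound reactions.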"}, "[4]": {"conditions": "cited from earlier work"}, "[5]": {"test_system": "purified bovine brain tubulin", "assay": "Turbidimetric tubulin assembly assay in glutamate", "type": "biochemical"}, "tubulin [6]": {"test_system": "tubulin", "assay": "Binding of radiolabeled colchicine to tubulin", "design": "species or system bovine"}, "preformed microtubules": {"test_system": "preformed microtubules", "assay": "Binding of radiolabeled paclitaxel to preformed microtubules", "conditions": "unpublished data"}, "tubulin [7]": {"test_system": "tubulin", "conditions": "cited from earlier work"}, "cultured cells": {"test_system": "cultured cells", "assay": "Microtubule bundle formation in cultured cells", "type": "cell-based", "conditions": "synthetic compound"}, "tubulin [8]": {"test_system": "tubulin", "assay": "Binding of [3H]vinblastine to tubulin", "conditions": "authors' attempt to reproduce ref 3"}},
  "note": "Read-outs that look alike come from different tables or passages of the source.",
  "data": [
    {"compound": "CC[C@]1(O)C[C@@H]2CN(CCc3c([nH]c4ccccc34)[C@@](C(=O)OC)(c3cc4c(cc3OC)N(C)[C@H]3[C@@](O)(C(=O)OC)[C@H](OC(C)=O)[C@]5(CC)C=CCN6CC[C@]43[C@@H]65)C2)C1", "note": "[vinblastine]", "values": [
      {"measurement": "morphology of polymer formed in glutamate with 10 μM GTP", "setting": "[1]", "result": "typical tight spirals"}
    ]},
    {"compound": "CC12CCCn3ccc(c31)-c1ccccc1NC(=O)CC2", "note": "(stereo not shown) [Compound 5]", "values": [
      {"measurement": "IC50", "setting": "[2]", "result": "3.8 ± 1", "unit": "µM"}
    ]},
    {"compound": "(±)-rhazinilam", "values": [
      {"measurement": "activity in the tubulin-based (spiralization) assay, in words", "setting": "[3]", "result": "approximately half as active as (−)-rhazinilam"},
      {"measurement": "IC50", "setting": "[2]", "result": "1.8 ± 0.7", "unit": "µM"},
      {"measurement": "activity in the cell-based (MCF-7) assay, in words", "setting": "[2]; threshold IC50 < 10 μM", "result": "approximately half as active as (−)-rhazinilam"}
    ]},
    {"compound": "(+)-rhazinilam", "values": [
      {"measurement": "activity of the enantiomer, in words", "setting": "[4]", "result": "inactive"}
    ]},
    {"compound": "(−)-rhazinilam", "values": [
      {"measurement": "disassembly of polymer at 0 °C", "setting": "[5]; 20 μM compound + 0.4 mM GTP, 0.75 M glutamate (Fig. 5, curve 4)", "result": "little disassembly"},
      {"measurement": "disassembly of polymer at 0 °C", "setting": "[5]; 20 μM compound, no GTP, 0.75 M glutamate (Fig. 5, curve 2)", "result": "disassembled slowly in the cold"},
      {"measurement": "concentration at end of the inhibitory effect on tubulin assembly", "setting": "[5]; 0.8 M glutamate, 0.4 mM GTP, 10 μM tubulin (Fig. 2, curve 4)", "result": 3, "unit": "µM"},
      {"measurement": "concentration at onset of spiral induction", "setting": "[5]; 0.8 M glutamate, 0.4 mM GTP, 10 μM tubulin (Fig. 2, curve 5)", "result": 4, "unit": "µM"},
      {"measurement": "inhibition of the binding of radiolabeled colchicine to tubulin", "setting": "tubulin [6]", "result": "no inhibitory effect"},
      {"measurement": "inhibition of the binding of radiolabeled paclitaxel to preformed microtubules", "setting": "preformed microtubules", "result": "no inhibitory effect"},
      {"measurement": "inhibition of the binding of [3H]vinblastine to tubulin", "setting": "tubulin [7]", "result": "inhibited the binding"},
      {"measurement": "effect on microtubules in cultured cells", "setting": "cultured cells", "result": "formation of extensive bundled microtubules"},
      {"measurement": "inhibition of the binding of [3H]vinblastine to tubulin", "setting": "tubulin [8]", "result": "unable to reproduce this result"},
      {"measurement": "IC50", "setting": "[2]", "result": "0.97 ± 0.3", "unit": "µM"}
    ]}
  ]
}
